Test results taken from ChEMBL document CHEMBL3603784, “Novel hybrids of 3-n-butylphthalide and edaravone: Design, synthesis and evaluations as potential anti-ischemic stroke agents” (2015).
Calls of active or inactive are those of the source. No cut-off for these calls is given here.

What was measured:
[1] = Antiplatelet activity in rabbit platelet rich plasma assessed as inhibition of ADP-induced platelet aggregation at 0.1 mM preincubated for 5 mins followed by ADP addition measured after 5 mins by Born's turbidimetric method relative to control; type: functional; settings: Oryctolagus cuniculus
In short: (§1)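 Rabbit PRP was taken from centrifugation supernatant, and PPP was obtained at 3000 rpm for 10 min. PRP was pretreated in duplicate with test agent or vehicle for 5 min at 37 °C, then given ADP (10 µM) or AA (1 mM). Aggregation was followed turbidimetrically by optical density. Results are % inhibition versus vehicle-treated, inducer-exposed samples, n = 6, mean ± SD.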

[2] = Antiplatelet activity in rabbit platelet rich plasma assessed as inhibition of arachidonic acid-induced platelet aggregation at 0.1 mM preincubated for 5 mins followed by arachidonic acid addition measured after 5 mins by Born's turbidimetric method relative to control; type: functional; settings: Oryctolagus cuniculus; in short: as §1
[3] = Neuroprotective activity against H2O2-induce cell damage in rat PC12 cells assessed as cell viability at 10 uM preincubated for 1 hr followed by H2O2 induction measured after 3 hrs by MTT assay (reference value: 50.85%); type: functional; settings: PC-12, read-out: Activity
[4] = Neuroprotective activity against H2O2-induce cell damage in rat PC12 cells assessed as cell viability at 1 uM preincubated for 1 hr followed by H2O2 induction measured after 3 hrs by MTT assay (reference value: 50.85%); type: functional; settings: PC-12, read-out: Activity
PC-12 [5] = experiment: Antioxidant activity in rat PC12 cells assessed as reduction of H2O2/Fe2+-mediated hydroxyl radical formation at 10 uM preincubated for 1 hr followed by H2O2/Fe2+ addition by Griess assay; type: functional
In short: (§2)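 PC12 cells grown in DMEM with 10% heat-inactivated horse serum, 5% FBS, 1.0 mM sodium pyruvate, penicillin/streptomycin, 37 °C, 5% CO2. Cells pretreated in triplicate for 1 h, then exposed to 1 mM H2O2/20 µM Fe2+ (pH 7.4). After a medium change, cells were collected in 0.5 mL phosphate buffer (pH 7.4). Hydroxyl radical activity was read by Griess assay.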

PC-12 [6] = experiment: Antioxidant activity in rat PC12 cells assessed as reduction of NADH-mediated superoxide anion radical formation at 10 uM preincubated for 1 hr followed by NADH addition by NBT assay; type: functional
In short: (§3)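 PC12 cells were cultured as for the other PC12 assays and pretreated in triplicate for 1 h. Each tube then received DMSO, 468 µM NADH and 300 µM NBT. Superoxide activity was read by NBT assay, with DMSO used to fully dissolve the formazan.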

PC-12 [7] = experiment: Neuroprotective activity against H2O2-induce cell damage in rat PC12 cells assessed as cell viability at 10 uM preincubated for 1 hr followed by H2O2 induction measured after 3 hrs by MTT assay; type: functional, cell-based
[8] = Antiplatelet activity in rabbit platelet rich plasma assessed as inhibition of ADP-induced platelet aggregation at 0.1 mM preincubated for 5 mins followed by ADP addition measured after 5 mins by Born's turbidimetric method in presence of edaravone relative to control; type: functional; settings: Oryctolagus cuniculus; in short: as §1
[9] = Antiplatelet activity in rabbit platelet rich plasma assessed as inhibition of arachidonic acid-induced platelet aggregation at 0.1 mM preincubated for 5 mins followed by arachidonic acid addition measured after 5 mins by Born's turbidimetric method in presence of edaravone relative to control; type: functional; settings: Oryctolagus cuniculus; in short: as §1
[10] = Neuroprotective activity against H2O2-induce cell damage in rat PC12 cells assessed as cell viability at 10 uM preincubated for 1 hr followed by H2O2 induction measured after 3 hrs by MTT assay in presence of edaravone (reference value: 50.85%); type: functional; settings: PC-12, read-out: Activity
PC-12 [11] = experiment: Antioxidant activity in rat PC12 cells assessed as reduction of H2O2/Fe2+-mediated hydroxyl radical formation at 10 uM preincubated for 1 hr followed by H2O2/Fe2+ addition by Griess assay in presence of edaravone; type: functional; in short: as §2
PC-12 [12] = experiment: Antioxidant activity in rat PC12 cells assessed as reduction of NADH-mediated superoxide anion radical formation at 10 uM preincubated for 1 hr followed by NADH addition by NBT assay in presence of edaravone; type: functional; in short: as §3
[13] = Antiplatelet activity in rabbit platelet rich plasma assessed as inhibition of ADP-induced platelet aggregation at 0.1 mM preincubated for 5 mins followed by ADP addition measured after 5 mins by Born's turbidimetric method in presence of NBP relative to control; type: functional; settings: Oryctolagus cuniculus; in short: as §1
[14] = Antiplatelet activity in rabbit platelet rich plasma assessed as inhibition of arachidonic acid-induced platelet aggregation at 0.1 mM preincubated for 5 mins followed by arachidonic acid addition measured after 5 mins by Born's turbidimetric method in presence of NBP relative to control; type: functional; settings: Oryctolagus cuniculus; in short: as §1
[15] = Neuroprotective activity against H2O2-induce cell damage in rat PC12 cells assessed as cell viability at 10 uM preincubated for 1 hr followed by H2O2 induction measured after 3 hrs by MTT assay in presence of NBP (reference value: 50.85%); type: functional; settings: PC-12, read-out: Activity
PC-12 [16] = experiment: Antioxidant activity in rat PC12 cells assessed as reduction of H2O2/Fe2+-mediated hydroxyl radical formation at 10 uM preincubated for 1 hr followed by H2O2/Fe2+ addition by Griess assay in presence of NBP; type: functional; in short: as §2
PC-12 [17] = experiment: Antioxidant activity in rat PC12 cells assessed as reduction of NADH-mediated superoxide anion radical formation at 10 uM preincubated for 1 hr followed by NADH addition by NBT assay in presence of NBP; type: functional; in short: as §3

SMILES	inhibition at 100 µM [1] [%]	inhibition at 100 µM [2] [%]	viability at 10 µM [3] [%]	Activity (PC-12 [5]) [U/ml]	Activity (PC-12 [6]) [U/L]	further results
CCCCC(OC(C)=O)c1ccccc1C(=O)Oc1cc(C)nn1-c1ccc(Cl)cc1 (centres undefined)	29.3	40.3	–	–	–	–
CCCCC(OC(C)=O)c1ccccc1C(=O)Oc1cc(C)nn1-c1ccc(F)cc1 (centres undefined)	31.8	59.9	93.3	65.51	141.49	viability at 1 µM [4]: 88.1%
CCCCC(OC(C)=O)c1ccccc1C(=O)Oc1cc(C)nn1-c1ccccc1 (centres undefined)	23	15.4	–	–	–	–
CC1=NN(c2ccc(F)cc2)C(=O)C1	13.5	24.3	–	31.7447	117.579	Activity (PC-12 [7]): Active
CCCCC(OC(C)=O)c1ccccc1C(=O)Oc1cc(C)nn1-c1ccc([N+](=O)[O-])cc1 (centres undefined)	33.9	39.6	85.2	–	–	–
CCCCC(OC(C)=O)c1ccccc1C(=O)Oc1cc(C)nn1-c1cccc(Cl)c1 (centres undefined)	35.2	46.1	–	–	–	–
CCCCC(OC(C)=O)c1ccccc1C(=O)Oc1cc(C(F)(F)F)nn1-c1ccc(Cl)cc1 (centres undefined)	23.2	26.6	83	–	–	–
CCCCC(OC(C)=O)c1ccccc1C(=O)Oc1cc(C(F)(F)F)nn1-c1ccc(F)cc1 (centres undefined)	13.6	27.5	–	–	–	–
CCCCC(OC(C)=O)c1ccccc1C(=O)Oc1cc(C(F)(F)F)nn1-c1ccccc1 (centres undefined)	26.9	29.3	–	–	–	–
CC(=O)Oc1ccccc1C(=O)O [ASPIRIN]	–	16.2	77.4	30.6956	79.3793	–
CCCCC(OC(C)=O)c1ccccc1C(=O)O (centres undefined)	17.7	27.7	–	17.6015	56.1954	Activity (PC-12 [7]): Active
CCCCC(OC(C)=O)c1ccccc1C(=O)Oc1cc(C(F)(F)F)nn1-c1cccc(Cl)c1 (centres undefined)	31.2	21.2	–	–	–	–
Clc1ccccc1CN1CCc2sccc2C1 [TICLOPIDINE]	11.5	–	67.2	15.0616	26.9592	–
CCCCC(OC(C)=O)c1ccccc1C(=O)Oc1cc(C(F)(F)F)nn1-c1ccc(OC)cc1 (centres undefined)	19.9	37.7	–	–	–	–
CCCCC(OC(C)=O)c1ccccc1C(=O)Oc1cc(C)nn1-c1ccc(C)cc1 (centres undefined)	21.3	20.5	86	–	–	–
CCCCC1OC(=O)c2ccccc21 (racemic) [RAC-3-N-BUTYLPHTHALIDE]	22.9	14.1	71	16.2026	36.7429	inhibition at 100 µM [8]: 28.1%; inhibition at 100 µM [9]: 42.5%; viability at 10 µM [10]: 76.6%; Activity (PC-12 [11]): 36.8347 U/ml; Activity (PC-12 [12]): 140.787 U/L
CCCCC(OC(C)=O)c1ccccc1C(=O)Oc1cc(C(F)(F)F)nn1-c1ccc(C)cc1 (centres undefined)	25.5	40.7	–	–	–	–
CCCCC(OC(C)=O)c1ccccc1C(=O)Oc1cc(C(F)(F)F)nn1-c1ccc([N+](=O)[O-])cc1 (centres undefined)	15.4	21.3	87.3	–	–	–
CCCCC(OC(C)=O)c1ccccc1C(=O)Oc1cc(C)nn1-c1ccc(OC)cc1 (centres undefined)	30.2	29.4	–	–	–	–
CC1=NN(c2ccccc2)C(=O)C1 [EDARAVONE]	24.8	25.5	76.9	25.2753	97.6942	inhibition at 100 µM [13]: 28.1%; inhibition at 100 µM [14]: 42.5%; viability at 10 µM [15]: 76.6%; Activity (PC-12 [16]): 36.8347 U/ml; Activity (PC-12 [17]): 140.787 U/L
